pIC50: −log10 of the molar value. Converted amounts (≈) assume the structure as drawn. The source made the active and inactive calls. The rule behind the calls is not given here.
Assays:
[1] = Induction of nitric oxide release at 10 uM in presence of cysteine; format: physicochemical
Schistosoma mansoni [2] = assay: Antischistosomal activity against Schistosoma mansoni assessed as induction of parasite mortality after 16 hrs; format: functional; design: concentration or dose not given beside the values
Outline: (§1)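 Cultured ex vivo worms were exposed to 10 μM compound. Worm effects were scored by visual examination at time points over a 72 h time-course.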

[3] = molecular target: T1, Thioredoxin reductase 1, cytoplasmic (Rattus norvegicus, UniProt O89049); assay: Inhibition of rat recombinant TrxR1 after 10 mins
T1 sequence (O89049 whole entry): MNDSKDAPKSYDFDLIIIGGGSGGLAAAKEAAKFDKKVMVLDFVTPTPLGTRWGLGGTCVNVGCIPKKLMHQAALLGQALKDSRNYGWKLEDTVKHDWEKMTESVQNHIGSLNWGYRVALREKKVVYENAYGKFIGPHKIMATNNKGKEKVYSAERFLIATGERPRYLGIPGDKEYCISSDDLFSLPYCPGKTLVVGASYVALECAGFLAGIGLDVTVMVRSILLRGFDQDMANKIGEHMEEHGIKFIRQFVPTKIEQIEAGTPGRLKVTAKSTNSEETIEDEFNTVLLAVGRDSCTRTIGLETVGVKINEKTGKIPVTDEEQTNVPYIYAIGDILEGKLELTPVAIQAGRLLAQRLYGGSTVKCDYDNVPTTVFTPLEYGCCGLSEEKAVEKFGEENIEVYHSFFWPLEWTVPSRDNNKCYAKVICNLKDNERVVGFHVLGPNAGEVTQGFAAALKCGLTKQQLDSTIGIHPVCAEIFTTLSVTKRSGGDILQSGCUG

Schistosoma mansoni [4] = assay: Antischistosomal activity against Schistosoma mansoni assessed as induction of parasite sluggish movement after 4 hrs; format: functional, organism-based; outline: as §1
Schistosoma mansoni [5] = assay: Antischistosomal activity against Schistosoma mansoni assessed as parasite killing after 2 hrs; format: functional, organism-based; outline: as §1
Schistosoma mansoni [6] = assay: Antischistosomal activity against Schistosoma mansoni assessed as induction of parasite mortality after 8 hrs; format: functional; design: concentration or dose not given beside the values; outline: as §1
[7] = molecular target: T2, Glutathione reductase, mitochondrial (Homo sapiens, UniProt P00390); assay: Inhibition of human recombinant GR after 15 mins in presence of NADPH
T2 sequence (P00390 whole entry): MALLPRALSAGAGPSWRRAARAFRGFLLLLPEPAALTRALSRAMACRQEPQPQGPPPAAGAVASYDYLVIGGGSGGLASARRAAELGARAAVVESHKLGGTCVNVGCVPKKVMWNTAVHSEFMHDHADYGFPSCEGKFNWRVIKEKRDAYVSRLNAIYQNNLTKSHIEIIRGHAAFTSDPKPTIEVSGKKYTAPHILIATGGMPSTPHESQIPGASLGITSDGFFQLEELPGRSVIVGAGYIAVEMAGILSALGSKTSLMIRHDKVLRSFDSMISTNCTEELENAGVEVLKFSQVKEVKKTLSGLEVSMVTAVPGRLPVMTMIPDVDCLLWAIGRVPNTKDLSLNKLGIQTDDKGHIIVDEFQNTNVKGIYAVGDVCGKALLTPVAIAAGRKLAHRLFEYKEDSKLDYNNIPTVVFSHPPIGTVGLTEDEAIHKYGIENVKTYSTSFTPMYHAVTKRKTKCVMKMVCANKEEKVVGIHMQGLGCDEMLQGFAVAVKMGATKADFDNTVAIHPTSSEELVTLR

Schistosoma mansoni [8] = assay: Antischistosomal activity against Schistosoma mansoni assessed as induction of parasite mortality after 24 hrs; format: functional; design: concentration or dose not given beside the values; outline: as §1
Schistosoma mansoni [9] = assay: Antischistosomal activity against Schistosoma mansoni assessed as induction of parasite mortality after 72 hrs; format: functional; design: concentration or dose not given beside the values; outline: as §1
Schistosoma mansoni [10] = assay: Antischistosomal activity against Schistosoma mansoni assessed as induction of parasite mortality after 48 hrs; format: functional; design: concentration or dose not given beside the values; outline: as §1
[11] = Induction of nitric oxide release at 10 uM in presence of Schistosoma mansoni recombinant TGR and NADPH; format: functional
[12] = Induction of nitric oxide release at 10 uM in presence of Schistosoma mansoni recombinant TGR; format: functional
Schistosoma mansoni [13] = assay: Antischistosomal activity against Schistosoma mansoni assessed as induction of parasite sluggish movement after 8 hrs; format: functional, organism-based; outline: as §1
Schistosoma mansoni [14] = assay: Antischistosomal activity against Schistosoma mansoni assessed as induction of parasite sluggish movement after 16 hrs; format: functional, organism-based; outline: as §1
Schistosoma mansoni [15] = assay: Antischistosomal activity against Schistosoma mansoni assessed as parasite killing after 4 hrs; format: functional; outline: as §1
[16] = molecular target: T3, Thioredoxin glutathione reductase (Schistosoma mansoni, UniProt Q962Y6); assay: Inhibition of Schistosoma mansoni TGR
T3 sequence (Q962Y6 whole entry): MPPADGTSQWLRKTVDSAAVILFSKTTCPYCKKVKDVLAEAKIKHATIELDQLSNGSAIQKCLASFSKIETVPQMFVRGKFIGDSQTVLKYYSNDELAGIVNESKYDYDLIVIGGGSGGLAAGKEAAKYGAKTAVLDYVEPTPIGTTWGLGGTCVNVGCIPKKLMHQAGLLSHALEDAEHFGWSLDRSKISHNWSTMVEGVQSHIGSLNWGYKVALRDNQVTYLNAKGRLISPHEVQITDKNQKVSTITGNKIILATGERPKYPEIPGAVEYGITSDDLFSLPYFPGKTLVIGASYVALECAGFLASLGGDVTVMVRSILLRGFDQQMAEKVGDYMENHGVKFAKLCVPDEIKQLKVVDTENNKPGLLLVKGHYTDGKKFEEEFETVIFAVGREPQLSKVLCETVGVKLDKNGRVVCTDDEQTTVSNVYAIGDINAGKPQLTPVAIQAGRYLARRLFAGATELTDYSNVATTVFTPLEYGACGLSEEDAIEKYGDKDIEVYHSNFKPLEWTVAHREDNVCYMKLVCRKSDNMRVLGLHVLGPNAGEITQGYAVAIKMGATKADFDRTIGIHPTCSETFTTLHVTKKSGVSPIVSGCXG

[17] = Metabolic stability in human liver microsomes assessed as compound remaining over 60 mins in presence of NADPH; format: ADME, Microsome; details: read-out: Stability
[18] = Metabolic stability in human liver microsomes assessed as compound remaining over 60 mins in absence of NADPH; format: ADME, Microsome; details: read-out: Stability
hERG (KCNH2) = hERG (KCNH2) (Homo sapiens, UniProt Q12809); assay: Inhibition of human ERG expressed in HEK293 cells at 10 uM by fast patch clamp method; details: HEK293 cells expressing human ERG
Chain of hERG (KCNH2) (Q12809 whole entry): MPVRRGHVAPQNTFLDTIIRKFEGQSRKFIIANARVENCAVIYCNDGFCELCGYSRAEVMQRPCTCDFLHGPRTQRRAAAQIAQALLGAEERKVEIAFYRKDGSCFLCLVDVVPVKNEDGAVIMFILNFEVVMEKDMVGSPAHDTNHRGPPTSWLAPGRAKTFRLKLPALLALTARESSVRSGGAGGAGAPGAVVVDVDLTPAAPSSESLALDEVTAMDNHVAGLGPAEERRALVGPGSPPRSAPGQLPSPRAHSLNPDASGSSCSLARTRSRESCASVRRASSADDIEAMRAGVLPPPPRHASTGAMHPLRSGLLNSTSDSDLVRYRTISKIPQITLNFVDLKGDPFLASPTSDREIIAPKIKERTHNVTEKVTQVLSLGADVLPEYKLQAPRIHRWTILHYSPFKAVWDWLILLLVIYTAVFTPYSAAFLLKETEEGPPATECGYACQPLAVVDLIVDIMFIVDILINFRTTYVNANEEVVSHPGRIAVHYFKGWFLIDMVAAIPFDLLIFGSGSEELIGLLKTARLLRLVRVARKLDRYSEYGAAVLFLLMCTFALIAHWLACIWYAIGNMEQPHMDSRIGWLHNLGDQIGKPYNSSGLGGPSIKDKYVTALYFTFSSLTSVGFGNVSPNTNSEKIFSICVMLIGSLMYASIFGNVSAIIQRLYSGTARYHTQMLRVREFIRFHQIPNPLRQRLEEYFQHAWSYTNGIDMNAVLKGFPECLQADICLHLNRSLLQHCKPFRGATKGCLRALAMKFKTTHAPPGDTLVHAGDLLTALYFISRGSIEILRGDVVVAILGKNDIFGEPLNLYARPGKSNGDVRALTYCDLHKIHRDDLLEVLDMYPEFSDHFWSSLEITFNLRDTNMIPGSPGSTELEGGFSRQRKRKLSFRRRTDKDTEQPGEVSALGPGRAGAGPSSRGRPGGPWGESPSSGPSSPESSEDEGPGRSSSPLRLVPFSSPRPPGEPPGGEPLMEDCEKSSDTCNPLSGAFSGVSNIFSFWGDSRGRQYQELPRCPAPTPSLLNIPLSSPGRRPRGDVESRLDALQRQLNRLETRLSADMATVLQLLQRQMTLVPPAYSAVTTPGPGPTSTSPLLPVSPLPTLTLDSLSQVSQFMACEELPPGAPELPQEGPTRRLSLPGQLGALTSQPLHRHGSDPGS

[19] = Solubility by quantitative nitrogen detection based method
Caco-2 [20] = assay: Apparent permeability from basolateral to apical side of human Caco-2 cells
Schistosoma mansoni [21] = assay: Antischistosomal activity against Schistosoma mansoni assessed as induction of parasite sluggish movement after 24 hrs; format: functional, organism-based; outline: as §1
Caco-2 [22] = assay: Apparent permeability from apical to basolateral side of human Caco-2 cells
[23] = Distribution coefficient, log D of the compound; details: octanol/water
[24] = Reactivity with cysteine at 0.1 mM in 0.1M phosphate buffer assessed as amount of compound unreacted by HPLC
Schistosoma mansoni [25] = assay: Antischistosomal activity against Schistosoma mansoni assessed as induction of parasite curling after 4 hrs; format: functional, organism-based; outline: as §1
Schistosoma mansoni [26] = assay: Antischistosomal activity against Schistosoma mansoni assessed as induction of parasite curling after 8 hrs; format: functional, organism-based; outline: as §1
Schistosoma mansoni [27] = assay: Antischistosomal activity against Schistosoma mansoni assessed as induction of parasite sluggish movement after 48 hrs; format: functional, organism-based; outline: as §1

SMILES | Activity [1] [%] | Activity (Schistosoma mansoni [2]) | pIC50 [3] | Activity (Schistosoma mansoni [5]) | Activity (Schistosoma mansoni [6]) | pIC50 [7] | Activity (Schistosoma mansoni [8]) | Activity (Schistosoma mansoni [9]) [%] | Activity (Schistosoma mansoni [10]) [%] | Activity [11] [%] | Activity [12] [%] | Activity (Schistosoma mansoni [15]) | inhibition at 10 µM (hERG (KCNH2)) [%] | solubility [19] [µM] | also measured
N#Cc1c(-c2cccc(Cl)c2)no[n+]1[O-] | 50 | 20% | > 4.90 | inactive | 15% | 4.45 | 64% | 100 | 80 | 12 | 1 |  |  |  | Activity (Schistosoma mansoni [4]): Active
N#Cc1c(-c2ccc(-c3ccccc3)cc2)no[n+]1[O-] |  |  |  | inactive |  |  | Active | 45 | 40 |  |  | inactive |  |  | Activity (Schistosoma mansoni [13]): Active; Activity (Schistosoma mansoni [14]): Active
N#Cc1c(-c2cccs2)no[n+]1[O-] | 20 | 25% |  | inactive |  |  | 25% | 100 | 100 | 2 | 1 | inactive | 3.4 | 240 (≈ 46.4 µg/mL) | pIC50 [16]: 5.46; remaining at 1 h [17]: 1%; remaining at 1 h [18]: 64%; Papp (Caco-2 [20]): 9 ×10⁻⁶ cm/s
O=Cc1c(-c2ccccc2)no[n+]1[O-] | 9 | inactive | > 4.90 | inactive | inactive | 4.45 |  | 5 | 3 | 7 | 1 | inactive |  |  | Activity (Schistosoma mansoni [21]): Active
N#Cc1c(-c2ccc(O)cc2)no[n+]1[O-] |  | 15% | < 3.40 | inactive |  | < 4.30 | 40% | 100 | 60 |  |  | inactive |  |  | Activity (Schistosoma mansoni [13]): Active
N#Cc1c(-c2cc(F)cc(-c3no[n+]([O-])c3C#N)c2)no[n+]1[O-] |  | 55% |  | inactive |  |  | 78% |  | 100 |  |  | inactive | 29.4 | 89.1 (≈ 28 µg/mL) | remaining at 1 h [17]: 20%; remaining at 1 h [18]: 51%; Papp (Caco-2 [20]): 2.7 ×10⁻⁶ cm/s; Papp (Caco-2 [22]): 7.9 ×10⁻⁶ cm/s; logD [23]: 2.91; Activity [24]: Active
N#Cc1c(-c2ccccc2)no[n+]1[O-] [FUROXAN] |  |  |  | inactive |  |  |  |  |  | 15 | 1.5 |  |  |  | Activity (Schistosoma mansoni [25]): Active; Activity [24]: Active
N#Cc1c(-c2ccc(F)c(Br)c2)no[n+]1[O-] | 69 | Active | 3.60 | inactive |  | < 4.30 | 5% | 100 | 75 | 19 | 2 | inactive |  |  | Activity (Schistosoma mansoni [26]): Active
Cc1c(-c2ccccc2)no[n+]1[O-] | 2 | inactive | < 3.40 | inactive | inactive | < 4.30 | inactive | 5 |  | < 1 | < 1 | inactive |  |  | Activity (Schistosoma mansoni [27]): Active; Activity [24]: inactive
N#Cc1c(-c2ccc(Br)cc2)no[n+]1[O-] | 68 | 60% | 3.60 | inactive | 39% | < 4.30 | 100% | 100 | 100 | 19 | 4 |  | 5.5 | 18.6 (≈ 4.95 µg/mL) | remaining at 1 h [17]: 10%; remaining at 1 h [18]: 67%; Activity (Schistosoma mansoni [4]): Active; Papp (Caco-2 [20]): 4.8 ×10⁻⁶ cm/s; Papp (Caco-2 [22]): 7.9 ×10⁻⁶ cm/s; logD [23]: 3.1
N#Cc1c(-c2cccc(-c3no[n+]([O-])c3C#N)c2)no[n+]1[O-] |  | 60% | 3.82 | inactive | 45% | < 4.30 | 100% |  | 100 |  |  |  | 7.8 | 5 (≈ 1.48 µg/mL) | Activity (Schistosoma mansoni [25]): Active

— ChEMBL document CHEMBL1155233, “Structure mechanism insights and the role of nitric oxide donation guide the development of oxadiazole-2-oxides as therapeutic agents against schistosomiasis” (J Med Chem, 2009)
